Experimental findings from ChEMBL document CHEMBL4364306, “Structure-activity relationships of thiazole and benzothiazole derivatives as selective cannabinoid CB2 agonists with in vivo anti-inflammatory properties” (Eur J Med Chem, 2019) are described below.

The target in experiment [1] is T1, Cannabinoid receptor 1 (Homo sapiens, UniProt P21554). Nature of the experiment: Displacement of [3H]CP55940 from recombinant human CB1R expressed in HEK293 cell membranes at 10 uM incubated for 90 mins relative to control.
Experiment [2] concerns the target T1, Cannabinoid receptor 1. Briefly: Agonist activity at N-terminal Flag epitope tagged CB1 (unknown origin) expressed in HTLA cells assessed as increase of beta-arrestin recruitment by Tango assay. In kind it is cell-based. The gist of the method: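 HTLA cells transfected overnight with GPCR Tango constructs, plated at 15,000 cells/well in DMEM with 1% dFBS and allowed to recover at least 6 h. Compounds in Tango buffer (20 mM HEPES, 1x HBSS, pH 7.40) added overnight, full concentration-response up to 30 µM against CP-55,940 as reference agonist. BrightGlo reagent added for 20 min at room temperature in the dark, then luminescence read.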

Experiment [3] concerns the target T2, Cannabinoid receptor 2 (Homo sapiens, UniProt P34972). Briefly: Antagonist activity at N-terminal Flag epitope tagged CB2 (unknown origin) expressed in HTLA cells assessed as decrease in CP55940-induced beta-arrestin recruitment pretreated with non-selective cannabinoid receptor agonist CP55940 for 30 mins and measured after 20 mins by Tango assay. In kind it is cell-based.

In experiment [4] the target is T1, Cannabinoid receptor 1. Briefly: Antagonist activity at N-terminal Flag epitope tagged CB1 (unknown origin) expressed in HTLA cells assessed as decrease in CP55940-induced beta-arrestin recruitment pretreated with non-selective cannabinoid receptor agonist CP55940 for 30 mins and measured after 20 mins by Tango assay. In kind it is cell-based. (Recruitment of arrestin is a read-out of receptor activation apart from second messengers.)

Experiment [5] deals with T2, Cannabinoid receptor 2. Briefly: Displacement of [3H]CP55940 from recombinant human CB2R expressed in HEK293 cell membranes at 10 uM incubated for 90 mins relative to control. In general terms: Displacement assays read how much labelled ligand stays bound in the presence of the test substance.
For experiment [6], the target named is T2, Cannabinoid receptor 2. Briefly: Agonist activity at N-terminal Flag epitope tagged CB2 (unknown origin) expressed in HTLA cells assessed as increase of beta-arrestin recruitment by Tango assay. In kind it is cell-based. The gist of the method:
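β-arrestin Tango assay: HTLA cells transfected overnight with GPCR tango constructs, plated at 15,000 cells/well in DMEM with 1% dFBS, recovered ≥6 h. Drugs in Tango buffer (20 mM HEPES, 1x HBSS, pH 7.40) added overnight, full concentration-response (maximum 30 µM). BrightGlo reagent, 20 min room temperature in dark, luminescence read.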

Experiment [7] is filed under the species Homo sapiens. Briefly: Selectivity index, ratio of Ki for recombinant human CB1R expressed in HEK293 cell membranes to Ki for recombinant human CB2R expressed in HEK293 cell membranes. Format: cell-based.

Calls of active or inactive are those of the source. No cut-off for these calls is given here.

A word on the EC50: it is the midpoint of the concentration-response curve.

T2 sequence (P34972 whole entry): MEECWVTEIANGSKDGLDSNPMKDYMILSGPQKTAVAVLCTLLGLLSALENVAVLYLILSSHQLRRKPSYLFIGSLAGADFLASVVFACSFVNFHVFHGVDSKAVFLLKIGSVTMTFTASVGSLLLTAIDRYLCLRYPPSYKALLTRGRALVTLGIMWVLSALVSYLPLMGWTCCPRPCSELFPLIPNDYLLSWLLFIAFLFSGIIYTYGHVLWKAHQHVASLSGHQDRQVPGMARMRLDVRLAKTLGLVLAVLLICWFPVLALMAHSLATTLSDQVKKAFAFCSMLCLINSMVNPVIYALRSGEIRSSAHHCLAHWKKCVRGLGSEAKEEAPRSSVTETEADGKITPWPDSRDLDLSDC
T1 sequence (P21554 whole entry): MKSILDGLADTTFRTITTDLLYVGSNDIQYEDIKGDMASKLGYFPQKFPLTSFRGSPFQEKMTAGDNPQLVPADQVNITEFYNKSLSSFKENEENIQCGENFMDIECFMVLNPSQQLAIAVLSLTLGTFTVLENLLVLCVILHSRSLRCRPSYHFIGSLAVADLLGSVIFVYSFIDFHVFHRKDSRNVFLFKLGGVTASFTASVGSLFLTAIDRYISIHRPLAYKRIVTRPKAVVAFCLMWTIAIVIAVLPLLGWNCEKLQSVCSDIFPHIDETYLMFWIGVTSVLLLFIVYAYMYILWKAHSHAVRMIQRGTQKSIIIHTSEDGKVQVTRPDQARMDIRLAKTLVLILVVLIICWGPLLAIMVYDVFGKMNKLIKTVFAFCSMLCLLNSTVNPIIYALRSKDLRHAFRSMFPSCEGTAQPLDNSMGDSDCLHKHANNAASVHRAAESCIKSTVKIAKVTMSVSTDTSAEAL

Regarding `O=C(Nc1cccc2ccccc12)c1nc2ccccc2s1`, the result in experiment [1] and in experiment [5] was Active. Further, the EC50 in experiment [2], in experiment [3], in experiment [4] and in experiment [6] was > 30 µM throughout.

On to `Cc1nc(-c2ccccc2)sc1C(=O)N1CCOCC1`, for which the result in experiment [1] and in experiment [5] was Active. The EC50 in experiment [2], in experiment [3], in experiment [4] and in experiment [6] was > 30 µM in each case. Also, the Ratio Ki in experiment [7] is > 3.

`Cc1nc(-c2ccccc2)sc1C(=O)NC1CCCCC1`: the result in experiment [1] and in experiment [5] was Active. Moreover, the half-maximal effective concentration (EC50) in experiment [2], in experiment [3], in experiment [4] and in experiment [6] was > 30 µM in each case.

Regarding `Cc1nc(C)c(C(=O)NCc2ccccc2)s1`, the outcome in experiment [1] and in experiment [5] was Active. Moreover, the concentration giving a half-maximal response (EC50) in experiment [2], in experiment [3], in experiment [4] and in experiment [6] was > 30 µM in each case.

`Cc1nc(-c2ccccc2)sc1C(=O)NC1CC1`: the result in experiment [1] and in experiment [5] was Active. Also, the EC50 in experiment [2], in experiment [3], in experiment [4] and in experiment [6] was > 30 µM each time.

Take `Cc1nc(-c2ccccc2)sc1C(=O)NCc1ccccc1`: the outcome in experiment [1] and in experiment [5] was Active. Also, the EC50 in experiment [2], in experiment [3], in experiment [4] and in experiment [6] was > 30 µM in each case.

As for `O=C(NC12CC3CC(CC(C3)C1)C2)c1nc2ccccc2s1`, the outcome in experiment [1] and in experiment [5] was Active. In addition, the concentration for a half-maximal effect (EC50) in experiment [2], in experiment [3], in experiment [4] and in experiment [6] was > 30 µM throughout. The Ratio Ki in experiment [7] is > 121.

`O=C(NC1CCCc2ccccc21)c1nc2ccccc2s1` (stereo not given): the result in experiment [1] and in experiment [5] was Active. Moreover, the 50% effective concentration (EC50) in experiment [2], in experiment [3], in experiment [4] and in experiment [6] was > 30 µM throughout. Moreover, the Ratio Ki in experiment [7] amounted to 3.

With `Cc1nc(-c2ccccc2)sc1C(=O)NC1CCCC1`, the result in experiment [1] and in experiment [5] was Active. The concentration for a half-maximal effect (EC50) in experiment [2], in experiment [3], in experiment [4] and in experiment [6] was > 30 µM each time.

On to `Cc1ccc(Cn2nc(C(=O)N[C@@H]3C(C)(C)[C@@H]4CC[C@@]3(C)C4)cc2-c2ccc(Cl)c(C)c2)cc1`, for which the result in experiment [1] was Active.

For `O=C(Nc1nc2ccccc2s1)c1cccc(C(F)(F)F)c1`, the outcome in experiment [1] and in experiment [5] was Active. Moreover, the concentration giving a half-maximal response (EC50) in experiment [2], in experiment [3], in experiment [4] and in experiment [6] was > 30 µM in each case.

Take `Cc1nc(C)c(C(=O)NC23CC4CC(CC(C4)C2)C3)s1`: the outcome in experiment [1] and in experiment [5] was Active. Also, the half-maximal effective concentration (EC50) in experiment [2], in experiment [3], in experiment [4] and in experiment [6] was > 30 µM in each case. For the same compound, the Ratio Ki in experiment [7] is > 6.

As to `O=C(NCC1CCCCC1)c1nc2ccccc2s1`, the outcome in experiment [1] and in experiment [5] was Active. Moreover, the half-maximal effective concentration (EC50) in experiment [2], in experiment [3], in experiment [4] and in experiment [6] was > 30 µM throughout. The Ratio Ki in experiment [7] was > 7.

As to `O=C(Nc1nc2ccccc2s1)C12CC3CC(CC(C3)C1)C2`, the outcome in experiment [1] and in experiment [5] was Active. Moreover, the EC50 in experiment [2], in experiment [3], in experiment [4] and in experiment [6] was > 30 µM throughout. Further, in experiment [7], the Ratio Ki is > 36.

With `O=C(Nc1ccc2ccccc2c1)c1nc2ccccc2s1`, the result in experiment [1] and in experiment [5] was Active. The EC50 in experiment [2], in experiment [3], in experiment [4] and in experiment [6] was > 30 µM each time.

`O=C(Nc1nc2ccccc2s1)c1ccc(C(F)(F)F)cc1`: the result in experiment [1] and in experiment [5] was Active. The concentration for a half-maximal effect (EC50) in experiment [2], in experiment [3], in experiment [4] and in experiment [6] was > 30 µM each time.

For the compound `Cc1nc(C)c(C(=O)NC2CCCc3ccccc32)s1` (stereo not given), the result in experiment [1] and in experiment [5] was Active. Besides, the EC50 in experiment [2] was > 30 µM; in experiment [3] it was 0.437 µM; in experiment [4], 1.17 µM; in experiment [6], > 30 µM.

For `CCCCNC(=O)c1sc(-c2ccccc2)nc1C`, the outcome in experiment [1] and in experiment [5] was Active. The half-maximal effective concentration (EC50) in experiment [2], in experiment [3], in experiment [4] and in experiment [6] was > 30 µM in each case.

Take `O=C(NCc1ccccc1Cl)c1nc2ccccc2s1`: the result in experiment [1] and in experiment [5] was Active. Besides, the concentration for a half-maximal effect (EC50) in experiment [2] is > 30 µM; in experiment [3] it was > 30 µM; in experiment [4] it was > 30 µM; in experiment [6], 3.31 µM. Also, the Ratio Ki in experiment [7] was > 9.

Regarding `O=C(Nc1nc2ccccc2s1)c1cccc2ccccc12`, the result in experiment [1] and in experiment [5] was Active. Also, the EC50 in experiment [2], in experiment [3], in experiment [4] and in experiment [6] was > 30 µM throughout. For the same compound, the Ratio Ki in experiment [7] is > 7.

Turning to `Cc1nc(C(C)(C)C)sc1C(=O)NC12CC3CC(CC(C3)C1)C2`, the result in experiment [1] and in experiment [5] was Active. The half-maximal effective concentration (EC50) in experiment [2] was > 30 µM; in experiment [3] it was > 30 µM; in experiment [4], > 30 µM; in experiment [6] it was 3.98 µM. Also, the Ratio Ki in experiment [7] is > 25.

Consider `CCCCCn1/c(=N/C(=O)c2ccc(C(F)(F)F)cc2)sc2ccccc21`, for which the result in experiment [1] and in experiment [5] was Active. The EC50 in experiment [2] was > 30 µM; in experiment [3] it was > 30 µM; in experiment [4] it was > 30 µM; in experiment [6], 2.51 µM. Besides, the Ratio Ki in experiment [7] came out at 393.

Take `Cc1nc(-c2ccccc2)sc1C(=O)NCc1ccc(F)cc1`: the result in experiment [1] and in experiment [5] was Active. Besides, the EC50 in experiment [2], in experiment [3], in experiment [4] and in experiment [6] was > 30 µM each time.

For `Cc1nc(-c2ccccc2)sc1C(=O)NC1CCCc2ccccc21` (stereo not given), the result in experiment [1] and in experiment [5] was Active. The 50% effective concentration (EC50) in experiment [2], in experiment [3], in experiment [4] and in experiment [6] was > 30 µM each time. The Ratio Ki in experiment [7] is > 4.

Turning to `O=C(NCc1ccccc1)c1nc2ccccc2s1`, the outcome in experiment [1] and in experiment [5] was Active. Also, the 50% effective concentration (EC50) in experiment [2], in experiment [3], in experiment [4] and in experiment [6] was > 30 µM in each case.

Take `CCCCCCNC(=O)c1sc(-c2ccccc2)nc1C`: the result in experiment [1] and in experiment [5] was Active. In addition, the EC50 in experiment [2], in experiment [3], in experiment [4] and in experiment [6] was > 30 µM in each case.

`Cc1nc(-c2ccccc2)sc1C(=O)NCC1CCCCC1`: the result in experiment [1] and in experiment [5] was Active. Also, the EC50 in experiment [2], in experiment [3], in experiment [4] and in experiment [6] was > 30 µM in each case.

`Cc1nc(-c2ccccc2)sc1C(=O)NCc1ccccc1Cl`: the outcome in experiment [1] and in experiment [5] was Active. Also, the concentration giving a half-maximal response (EC50) in experiment [2], in experiment [3], in experiment [4] and in experiment [6] was > 30 µM each time.

As to `Cc1nc(-c2ccccc2)sc1C(=O)NCc1ccccc1F`, the result in experiment [1] and in experiment [5] was Active. For the same compound, the EC50 in experiment [2], in experiment [3], in experiment [4] and in experiment [6] was > 30 µM each time.
